Assay results taken from ChEMBL document CHEMBL3526004, “Interaction of silymarin flavonolignans with organic anion-transporting polypeptides” (Drug Metab Dispos, 2013).

Assays:
[1] = biological target: T1, Solute carrier organic anion transporter family member 1B3 (Homo sapiens, UniProt Q9NPD5); experiment: Inhibition of OATP1B3 (unknown origin) expressed in HEK293 cells assessed as reduction of [3H]estradiol-17beta-glucuronide uptake at 10 uM after 3 mins by beta-counting; format: ADME, cell-based; conditions: hek293, 0.05 h
T1 sequence (Q9NPD5 whole entry): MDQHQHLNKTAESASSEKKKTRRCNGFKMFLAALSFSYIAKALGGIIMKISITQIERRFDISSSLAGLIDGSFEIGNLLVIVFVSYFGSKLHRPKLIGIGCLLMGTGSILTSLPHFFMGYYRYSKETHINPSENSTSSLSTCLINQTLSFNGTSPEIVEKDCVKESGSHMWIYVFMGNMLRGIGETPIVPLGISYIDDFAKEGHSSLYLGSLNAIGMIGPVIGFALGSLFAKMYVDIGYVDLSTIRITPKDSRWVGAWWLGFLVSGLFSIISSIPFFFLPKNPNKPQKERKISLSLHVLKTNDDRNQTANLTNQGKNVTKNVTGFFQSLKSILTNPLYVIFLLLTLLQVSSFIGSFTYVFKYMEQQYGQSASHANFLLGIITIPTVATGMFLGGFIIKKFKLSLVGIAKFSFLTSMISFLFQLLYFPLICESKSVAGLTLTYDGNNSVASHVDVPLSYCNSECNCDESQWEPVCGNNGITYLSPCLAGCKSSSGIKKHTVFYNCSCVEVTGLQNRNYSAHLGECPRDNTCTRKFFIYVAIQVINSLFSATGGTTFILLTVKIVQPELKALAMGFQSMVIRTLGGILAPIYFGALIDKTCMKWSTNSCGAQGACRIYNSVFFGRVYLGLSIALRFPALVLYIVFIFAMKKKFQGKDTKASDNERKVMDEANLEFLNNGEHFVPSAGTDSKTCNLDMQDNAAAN
In short: (§1)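 Confluent cells were washed in PBS, then given 1 µM [3H]-E2 17G (OATP1B1, OATP1B3 HEK293) or 1 µM [3H]-E1S (OATP2B1 MDCKII) with 10 µM compound in HBSS pH 7.4 for 3 min at 37°C. Uptake into mock or parental cells was subtracted after protein normalization. Results are % vehicle, mean ± SD of at least three experiments in triplicate.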

[2] = biological target: T2, Solute carrier organic anion transporter family member 2B1 (Homo sapiens, UniProt O94956); experiment: Inhibition of OATP2B1 (unknown origin) expressed in MDCK2 cells assessed as reduction of [3H]estrone-3-sulfate uptake at 10 uM after 3 mins by beta-counting; format: ADME, cell-based; conditions: mdck-ii, 0.05 h; in short: as §1
T2 sequence (O94956 whole entry): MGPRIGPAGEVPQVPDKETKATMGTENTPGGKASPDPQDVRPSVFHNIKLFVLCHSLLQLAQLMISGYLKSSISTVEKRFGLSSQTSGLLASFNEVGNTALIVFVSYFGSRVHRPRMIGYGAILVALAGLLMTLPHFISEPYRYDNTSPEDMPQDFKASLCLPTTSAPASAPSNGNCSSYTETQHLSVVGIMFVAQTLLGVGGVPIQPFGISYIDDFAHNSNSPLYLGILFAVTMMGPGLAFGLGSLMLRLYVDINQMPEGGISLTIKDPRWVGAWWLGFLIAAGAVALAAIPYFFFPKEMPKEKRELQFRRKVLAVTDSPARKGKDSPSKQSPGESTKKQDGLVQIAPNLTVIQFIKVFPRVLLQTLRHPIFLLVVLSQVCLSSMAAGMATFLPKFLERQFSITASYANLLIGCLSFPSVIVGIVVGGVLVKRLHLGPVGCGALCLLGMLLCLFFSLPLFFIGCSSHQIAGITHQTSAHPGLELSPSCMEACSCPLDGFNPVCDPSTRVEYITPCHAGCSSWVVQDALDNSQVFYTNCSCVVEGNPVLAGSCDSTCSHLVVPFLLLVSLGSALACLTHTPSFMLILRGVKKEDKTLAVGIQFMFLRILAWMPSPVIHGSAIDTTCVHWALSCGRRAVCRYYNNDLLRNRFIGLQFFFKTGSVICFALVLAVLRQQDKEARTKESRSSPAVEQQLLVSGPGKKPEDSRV

[3] = biological target: T3, Solute carrier organic anion transporter family member 1B1 (Homo sapiens, UniProt Q9Y6L6); experiment: Inhibition of OATP1B1 (unknown origin) expressed in HEK293 cells assessed as reduction of [3H]estradiol-17beta-glucuronide uptake at 10 uM after 3 mins by beta-counting; format: ADME, cell-based; conditions: hek293, 0.05 h; in short: as §1
T3 sequence (Q9Y6L6 whole entry): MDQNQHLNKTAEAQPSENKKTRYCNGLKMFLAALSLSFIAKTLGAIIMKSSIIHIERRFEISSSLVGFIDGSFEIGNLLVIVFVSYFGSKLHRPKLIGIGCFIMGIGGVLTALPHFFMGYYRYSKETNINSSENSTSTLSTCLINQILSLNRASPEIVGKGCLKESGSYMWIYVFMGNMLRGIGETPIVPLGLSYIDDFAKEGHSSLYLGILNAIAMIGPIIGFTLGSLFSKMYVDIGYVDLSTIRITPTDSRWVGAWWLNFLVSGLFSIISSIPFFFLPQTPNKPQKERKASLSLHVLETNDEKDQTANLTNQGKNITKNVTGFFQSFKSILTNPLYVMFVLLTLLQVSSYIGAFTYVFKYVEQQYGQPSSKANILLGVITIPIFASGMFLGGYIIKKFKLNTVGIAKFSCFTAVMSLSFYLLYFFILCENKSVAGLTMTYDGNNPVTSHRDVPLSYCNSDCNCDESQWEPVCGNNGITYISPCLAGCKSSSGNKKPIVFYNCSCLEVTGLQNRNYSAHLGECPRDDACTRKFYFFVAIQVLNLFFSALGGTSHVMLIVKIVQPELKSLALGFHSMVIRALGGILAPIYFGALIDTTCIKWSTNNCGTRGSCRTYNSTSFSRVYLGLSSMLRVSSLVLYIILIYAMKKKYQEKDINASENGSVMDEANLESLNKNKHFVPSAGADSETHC

[4] = biological target: T3, Solute carrier organic anion transporter family member 1B1; experiment: Inhibition of OATP1B1 (unknown origin) expressed in HEK293 cells assessed as reduction of [3H]estradiol-17beta-glucuronide uptake after 3 mins by beta-counting; format: ADME, cell-based
In short: (§2)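 Transfected HEK293 (G418) or MDCKII (hygromycin B) cells were co-incubated with 0-100 µM compound and [3H]-E2 17G (1 µM, 0.25 µCi/ml; OATP1B1, OATP1B3) or [3H]-E1S (1 µM; OATP2B1) in HBSS pH 7.4, 3 min at 37°C. OATP-negative uptake was subtracted, and results expressed as % vehicle. Two experiments were run in duplicate. IC50 came from non-linear dose-response fits.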

[5] = biological target: T1, Solute carrier organic anion transporter family member 1B3; experiment: Inhibition of OATP1B3 (unknown origin) expressed in HEK293 cells assessed as reduction of [3H]estradiol-17beta-glucuronide uptake after 3 mins by beta-counting; format: ADME, cell-based; in short: as §2
[6] = biological target: T2, Solute carrier organic anion transporter family member 2B1; experiment: Inhibition of OATP2B1 (unknown origin) expressed in MDCK2 cells assessed as reduction of [3H]estrone-3-sulfate uptake after 3 mins by beta-counting; format: ADME, cell-based, MDCK-II; in short: as §2
[7] = biological target: T3, Solute carrier organic anion transporter family member 1B1; experiment: Inhibition of OATP1B1 (unknown origin) expressed in HEK293 cells assessed as reduction of [3H]estradiol-17beta-glucuronide uptake after 3 mins by beta-counting in presence of OATP inhibitor BSP; format: ADME, cell-based; conditions: hek293, 0.05 h
[8] = biological target: T1, Solute carrier organic anion transporter family member 1B3; experiment: Inhibition of OATP1B3 (unknown origin) expressed in HEK293 cells assessed as reduction of [3H]estradiol-17beta-glucuronide uptake after 3 mins by beta-counting in presence of OATP inhibitor BSP; format: ADME, cell-based; conditions: hek293, 0.05 h
[9] = biological target: T2, Solute carrier organic anion transporter family member 2B1; experiment: Inhibition of OATP2B1 (unknown origin) expressed in MDCK2 cells assessed as reduction of [3H]estrone-3-sulfate uptake after 3 mins by beta-counting in presence of OATP inhibitor BSP; format: ADME, cell-based; conditions: mdck-ii, 0.05 h
[10] = Inhibition of OATP-mediated [3H]estradiol-17beta-glucuronide uptake in sandwich-cultured human hepatocytes at 100 uM after 1 day by beta-counting; format: ADME, cell-based, Hepatocyte
In short: (§3)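 Day-1 human hepatocytes (seeded 350,000 cells/well, medium changed after 1 h) rinsed in HBSS at 37°C. Co-incubated with [3H]-E2 17G (1 µM, 1 min) or [3H]-rosuvastatin (0.5 µM, 1.5 min) plus compound or vehicle. Cells were washed in ice-cold HBSS, lysed in 0.5% Triton X-100, and counted by scintillation. Non-OATP accumulation (100 µM BSP) was subtracted. Results are % vehicle, protein-normalized, as mean ± SEM of three experiments in triplicate.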

[11] = Inhibition of OATP-mediated [3H]rosuvastatin uptake in sandwich-cultured human hepatocytes at 100 uM after 1 day by beta-counting; format: ADME, cell-based, Hepatocyte; in short: as §3
[12] = Inhibition of OATP-mediated [3H]rosuvastatin uptake in sandwich-cultured human hepatocytes at 100 uM after 8 days by beta-counting; format: ADME, cell-based, Hepatocyte
In short: (§4)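 Hepatocytes were overlaid with Matrigel (0.25 mg/ml) on day 1 and cultured to day 8 in ITS/0.1 µM dexamethasone medium, changed daily. Uptake of [3H]-E2 17G (1 µM, 1 min) or [3H]-rosuvastatin (0.5 µM, 1.5 min) was run at 37°C in HBSS with compound or vehicle. The BSP (100 µM) accumulation was subtracted, and the OATP-mediated uptake was expressed as % vehicle, normalized to BCA protein and corrected with cell-free wells.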

Plasma = experiment: Plasma concentration in patient with chronic noncirrhotic HCV at 420 to 700 mg administered 3 times per day; format: ADME, cell-free; conditions: human
[13] = Protein binding in rat; format: ADME, organism-based; conditions: in vivo, read-out: PB (converted)
[14] = Unbound fraction in human plasma; format: ADME, cell-free
[15] = Cmax at steady state in patient with chronic HCV infection at 140 mg administered 3 times per day; format: ADME, organism-based; parameters: dose 140 mg; conditions: human, in vivo
[16] = fCmax in portal vein of patient with chronic noncirrhotic HCV infection at 140 mg; format: ADME; conditions: human
[17] = fCmax in portal vein of patient with chronic noncirrhotic HCV infection at 700 mg; format: ADME; conditions: human
[18] = Ratio of fCmax in portal vein of patient with chronic noncirrhotic HCV infection at 700 mg to IC50 for OATP1B1 (unknown origin) expressed in HEK293 cells; parameters: species or system Homo sapiens
[19] = Ratio of fCmax in portal vein of patient with chronic noncirrhotic HCV infection at 140 mg to IC50 for OATP1B1 (unknown origin) expressed in HEK293 cells; parameters: species or system Homo sapiens
[20] = Ratio of fCmax in portal vein of patient with chronic noncirrhotic HCV infection at 700 mg to IC50 for OATP1B3 (unknown origin) expressed in HEK293 cells; parameters: species or system Homo sapiens
[21] = Ratio of fCmax in portal vein of patient with chronic noncirrhotic HCV infection at 140 mg to IC50 for OATP1B3 (unknown origin) expressed in HEK293 cells; parameters: species or system Homo sapiens
[22] = Ratio of fCmax in portal vein of patient with chronic noncirrhotic HCV infection at 700 mg to IC50 for OATP2B1 (unknown origin) expressed in HEK293 cells; parameters: species or system Homo sapiens
[23] = Ratio of fCmax in portal vein of patient with chronic noncirrhotic HCV infection at 140 mg to IC50 for OATP2B1 (unknown origin) expressed in HEK293 cells; parameters: species or system Homo sapiens
[24] = Cmax in patient with chronic noncirrhotic HCV infection at 700 mg; format: ADME, organism-based; parameters: dose 700 mg; conditions: human, in vivo
[25] = Cmax in patient with chronic noncirrhotic HCV infection at 140 mg; format: ADME, organism-based; parameters: dose 140 mg; conditions: human, in vivo
[26] = Residual OATP-mediated [3H]estradiol-17beta-glucuronide uptake in sandwich-cultured human hepatocytes at 100 uM after 8 days by beta-counting
[27] = Inhibition of OATP-mediated [3H]estradiol-17beta-glucuronide uptake in sandwich-cultured human hepatocytes at 100 uM after 8 days by beta-counting; format: ADME, cell-based, Hepatocyte; in short: as §4

Row | inhibition (INH) [1] | inhibition (INH) [2] | inhibition (INH) [3] | IC50 [4] | IC50 [5] | IC50 [6] | inhibition (INH) [7] | inhibition (INH) [8] | inhibition (INH) [9] | inhibition (INH) [10] | inhibition (INH) [11] | inhibition (INH) [12] | fraction unbound [13] | fraction unbound [14] | Cmax [15] | fCmax [16] | fCmax [17] | Structure (SMILES) | Ratio [18] | Ratio [19] | Ratio [20] | further results
1 | Active | Active | Active |  |  |  |  |  |  |  |  |  |  |  |  |  |  | COc1cc([C@@H]2[C@H]3CO[C@@]4(O)C(=O)[C@@H]2C=C([C@H]2Oc5cc(O)cc(O)c5C(=O)[C@@H]2O)[C@@H]34)ccc1O [SILIDIANIN] |  |  |  | 
2 | Active | Active | Active | 9.7 µM | 2.7 µM | 4.5 µM | Not Active | Not Active | Not Active | Active | Active | Active | 0.3 | 0.05 | 80 nM | 0.04 µM | 0.22 µM | COc1cc([C@H]2Oc3cc([C@H]4Oc5cc(O)cc(O)c5C(=O)[C@@H]4O)ccc3O[C@@H]2CO)ccc1O [SILYBIN A] | 0.02 | 0.004 | 0.08 | concentration (Plasma): 4200 nM; Ratio [21]: 0.01; Ratio [22]: 0.05; Ratio [23]: 0.01; Cmax [24]: 580 ng/mL; Cmax [25]: 40 ng/mL; residual activity [26]: 58%
3 |  | Active | Active | 8.5 µM | 5 µM | 0.8 µM | Not Active | Not Active | Not Active | Active | Active | Active | 0.3 | 0.05 | 16 nM | 0.13 µM | 0.7 µM | COc1cc([C@@H]2Oc3cc([C@H]4Oc5cc(O)cc(O)c5C(=O)[C@@H]4O)ccc3O[C@H]2CO)ccc1O [SILYBIN B] | 0.08 | 0.02 | 0.14 | inhibition (INH) [27]: Active; Ratio [21]: 0.03; Ratio [22]: 0.88; Ratio [23]: 0.16; Cmax [24]: 220 ng/mL; Cmax [25]: 8 ng/mL
